Molecules are shown by their SMILES.

Data on 25 compounds can be found in ChEMBL document CHEMBL4480462, “HPLC-Based Activity Profiling for Antiprotozoal Compounds in the Endemic Iranian Medicinal Plant Helichrysum oocephalum” (J Nat Prod, 2019).

The subject of one data set is Plasmodium falciparum. As to the kind of experiment: Antiplasmodial activity against Plasmodium falciparum NF54 infected in human erythrocytes assessed as reduction in [3H]-hypoxanthine incorporation pretreated for 48 hrs followed by [3H]-hypoxanthine addition measured after 24 hrs by liquid scintillation counting method. The data set is classed as functional, organism-based. The gist of the method:
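Erythrocytic-stage NF54 parasites were tested over 11 3-fold serial dilutions from 100 to 0.001 μg/mL, with chloroquine as reference. IC50 was derived by linear regression. Runs were single and repeated at least twice, and the value given is the mean of two independent assays.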

For a further data set, the system named is L6. Briefly: Cytotoxicity against rat L6 cells. In kind it is cell-based. In outline:
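Rat skeletal myoblast L6 cells were exposed to 11 3-fold serial drug dilutions covering 100 to 0.001 μg/mL, with podophyllotoxin as reference. IC50 was calculated by linear regression. Runs were single and repeated at least two times, and the figure is the mean of two independent assays.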

The subject of a further data set is Leishmania donovani. As to the kind of experiment: Antileishmanial activity against Leishmania donovani MHOM-ET-67/L82 axenic amastigotes after 70 hrs by resazurin staining based fluorescence assay. To be noted: MHOM-ET-67/L82, 70 h. In kind it is functional, organism-based. The gist of the method:
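Axenically grown amastigotes of strain MHOM-ET-67/L82 were exposed to serial drug dilutions of 11 3-fold steps spanning 100 to 0.001 μg/mL, with miltefosine as reference. IC50 was obtained by linear regression. Each assay was run singly and repeated at least twice, and the reported value is the average of two independent assays.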

Data set [1] is described as follows: Selectivity index, ratio of IC50 for rat L6 cells to IC50 for axenic amastigotes. In outline:
(§1)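 The selectivity index is the IC50 in L6 cells divided by the IC50 in the named parasite. Each IC50 comes from 11-step 3-fold dilution series (100 to 0.001 μg/mL) fitted by linear regression and averaged over two independent assays.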

Data set [2] can be described thus: Selectivity index, ratio of IC50 for rat L6 cells to IC50 for Plasmodium falciparum NF54 infected in human erythrocytes. In kind it is toxicity, cell-based. The conditions noted are these: read-out: Ratio IC50. The gist of the method: as §1

Turning to `CC(=O)c1c(O)c(Cc2c(O)c(C)c(C)oc2=O)c(O)c2c1OC(C)(C)C=C2`, the half-inhibitory concentration (IC50) with Plasmodium falciparum amounted to 11.3 µM; with L6, 53.1 µM; in the data set on Leishmania donovani it was 1.8 µM. Moreover, the “Ratio IC50” value in data set [1] is given as 29.7. The selectivity ratio in data set [2] stood at 4.7.

On to `CC(=O)c1c(O)c(CC=C(C)CCC=C(C)C)c(O)c2c1OC1(C2)OC(C)=C(C)C1=O` (configuration not stated), for which the IC50 in the data set with Plasmodium falciparum turned out to be 23.9 µM; in the data set with L6, 43.4 µM; with Leishmania donovani, 2.8 µM. Further, the “Ratio IC50” value in data set [1] stood at 15.6. Further, the selectivity ratio in data set [2] is 2.2.

Regarding `CCc1oc(=O)c(Cc2c(O)c(C(=O)C(C)C)c(O)c3c2O[C@@]2(C)CC[C@@H]4[C@H]2[C@H]3C4(C)C)c(O)c1C`, the IC50 with Plasmodium falciparum was determined as 7.12 µM; in the data set on L6, 12 µM; in the data set on Leishmania donovani, 2 µM. Also, in data set [1], the “Ratio IC50” value is 6. In data set [2], the selectivity ratio was 1.7.

For the compound `Cc1oc(=O)c(Cc2c(O)c(C)c(C)oc2=O)c(O)c1C`, the concentration for half-maximal inhibition (IC50) in the data set with Plasmodium falciparum is 22.3 µM; with L6, 26.5 µM; with Leishmania donovani, 15.7 µM. Further, the “Ratio IC50” value in data set [1] is given as 1.7. In addition, the selectivity ratio in data set [2] was determined as 2.5.

`CCC(C)C(=O)c1c(O)c(CC=C(C)C)c(O)c(Cc2c(O)c(C)c(C)oc2=O)c1O` (configuration not stated): the figures for the half-inhibitory concentration (IC50) in the data set with Plasmodium falciparum, in the data set with L6 and with Leishmania donovani were 5.5 µM, 55.5 µM and 4.8 µM, respectively. For the same compound, the “Ratio IC50” value in data set [1] is 11.5. For the same compound, in data set [2], the selectivity ratio was 7.9.

`COc1cc([C@@H]2c3cc4c(cc3[C@H](O)[C@H]3COC(=O)[C@H]23)OCO4)cc(OC)c1OC` [PODOFILOX]: the IC50 in the data set with L6 amounted to 0.005 µM.

As to `CC(=O)c1c(O)c(CC=C(C)C)c(O)c2c1OC1(C2)OC(C)=C(C)C1=O` (configuration not stated), the IC50 stood at 14.6 µM in the data set with Plasmodium falciparum, 56.3 µM in the data set with L6 and 5.1 µM with Leishmania donovani. Also, the “Ratio IC50” value in data set [1] is on record as 11.1. Further, in data set [2], the selectivity ratio is 3.9.

`CCC1=C(C)C(=O)C2(Cc3c(O)c(CC=C(C)C)c(O)c(C(=O)C(C)C)c3O2)O1` (configuration not stated): the IC50 in the data set with Plasmodium falciparum was 18 µM; in the data set on L6, 43 µM; in the data set on Leishmania donovani, 6 µM. Also, in data set [1], the “Ratio IC50” value is 7.2. For the same compound, in data set [2], the selectivity ratio came to 2.1.

Turning to `CCc1oc(=O)c(Cc2c(O)c(C)c(CC)oc2=O)c(O)c1C` [HELIPYRONE], the half-maximal inhibitory concentration (IC50) in the data set with Plasmodium falciparum worked out at 8.9 µM; with L6, 54.3 µM; with Leishmania donovani, 14.9 µM. Further, the “Ratio IC50” value in data set [1] is reported as 3.6. Further, the selectivity ratio in data set [2] was determined as 5.4.

On to `CC(C)=CCCC(C)=CCc1c(O)c(Cc2c(O)c(C)c(C)oc2=O)c(O)c(C(=O)C(C)C)c1O`, for which the figures for the IC50 with Plasmodium falciparum, in the data set with L6 and with Leishmania donovani were 5.7 µM, 38.4 µM and 3.1 µM, respectively. The “Ratio IC50” value in data set [1] came to 12.3. In addition, the selectivity ratio in data set [2] turned out to be 9.6.

As to `CCc1oc(=O)c(Cc2c(O)c(CC=C(C)C)c(O)c(C(=O)C(C)C)c2O)c(O)c1C`, the IC50 was found to be 7.4 µM in the data set with Plasmodium falciparum, 52.2 µM in the data set on L6 and 13.7 µM in the data set with Leishmania donovani. In data set [1], the “Ratio IC50” value is 3.8. Further, in data set [2], the selectivity ratio was 7.6.

As for `CCC(C)C(=O)c1c(O)c(CC=C(C)CCC=C(C)C)c(O)c(Cc2c(O)c(C)c(C)oc2=O)c1O` (configuration not stated), the figures for the IC50 with Plasmodium falciparum, with L6 and in the data set with Leishmania donovani were 2.6 µM, 48.3 µM and 4.4 µM, respectively. The “Ratio IC50” value in data set [1] was found to be 11.1. Moreover, the selectivity ratio in data set [2] is 7.7.

`CC(C)=CCc1c(O)c2c(c(C(=O)C(C)C)c1O)OC1(C2)OC(C)=C(C)C1=O` (configuration not stated): the IC50 worked out at 22.7 µM in the data set on Plasmodium falciparum, 20.1 µM in the data set with L6 and 1.9 µM in the data set with Leishmania donovani. Besides, the “Ratio IC50” value in data set [1] was found to be 10.5. Also, the selectivity ratio in data set [2] stood at 1.9.

For the compound `CC(C)=CCCC(C)=CCc1c(O)c2c(c(C(=O)C(C)C)c1O)OC1(C2)OC(C)=C(C)C1=O` (configuration not stated), the IC50 in the data set with Plasmodium falciparum was 7.2 µM; in the data set with L6, 18.8 µM; in the data set on Leishmania donovani, 2.2 µM. In addition, the “Ratio IC50” value in data set [1] came out at 8.5. Also, the selectivity ratio in data set [2] was 5.5.

With `CCc1oc(=O)c(Cc2c(O)c(CC=C(C)CCC=C(C)C)c(O)c(C(=O)C(C)CC)c2O)c(O)c1C` (configuration not stated), the IC50 is 1.2 µM with Plasmodium falciparum, 36.3 µM in the data set on L6 and 5.6 µM in the data set on Leishmania donovani. The “Ratio IC50” value in data set [1] is on record as 6.4. In addition, the selectivity ratio in data set [2] came out at 15.7.

With `CCc1oc(=O)c(Cc2c(O)c(CC=C(C)CCC=C(C)C)c(O)c(C(=O)C(C)C)c2O)c(O)c1C`, the IC50 stood at 3.8 µM in the data set with Plasmodium falciparum, 39.7 µM with L6 and 2.7 µM with Leishmania donovani. In data set [1], the “Ratio IC50” value was found to be 15. In addition, the selectivity ratio in data set [2] was 11.3.

Take `CC(C)=CCc1c(O)c(Cc2c(O)c(C)c(C)oc2=O)c(O)c(C(=O)C(C)C)c1O`: the results for the IC50 in the data set with Plasmodium falciparum, in the data set on L6 and with Leishmania donovani were 8 µM, 61.1 µM and 5.8 µM, respectively. In addition, the “Ratio IC50” value in data set [1] is reported as 10.4. Moreover, the selectivity ratio in data set [2] was 5.5.

For `CCCCCCCCCCCCCCCCOP(=O)([O-])OCC[N+](C)(C)C` [MILTEFOSINE], half-maximal inhibition with Leishmania donovani (IC50) was put at 0.285 µM.

Consider `CCC1=C(C)C(=O)C2(Cc3c(O)c(CC=C(C)C)c(O)c(C(C)=O)c3O2)O1` (configuration not stated), for which the half-maximal inhibitory concentration (IC50) turned out to be 23.1 µM with Plasmodium falciparum, 55.1 µM in the data set on L6 and 5.8 µM with Leishmania donovani. Moreover, in data set [1], the “Ratio IC50” value is 9.5. Besides, the selectivity ratio in data set [2] turned out to be 2.3.

`CCc1oc(=O)c(Cc2c(O)c(Cc3c(O)c(C)c(CC)oc3=O)c(O)c(C(=O)C(C)C)c2O)c(O)c1C`: the figures for the IC50 with Plasmodium falciparum, in the data set on L6 and in the data set with Leishmania donovani were 8.6 µM, 57.6 µM and 2.5 µM, respectively. For the same compound, in data set [1], the “Ratio IC50” value is recorded as 22.9. The selectivity ratio in data set [2] was 4.4.

For the compound `CCC(=O)c1c(O)c(CC=C(C)C)c(O)c2c1OC1(C2)OC(C)=C(C)C1=O` (configuration not stated), the results for the half-maximal inhibitory concentration (IC50) with Plasmodium falciparum, with L6 and in the data set with Leishmania donovani were 31.7 µM, 44.1 µM and 7.1 µM, respectively. The “Ratio IC50” value in data set [1] came out at 6.2. Also, in data set [2], the selectivity ratio was found to be 0.8.

Consider `CCc1oc(=O)c(Cc2c(O)c(C)c(C)oc2=O)c(O)c1C`, for which the 50% inhibitory concentration (IC50) in the data set on Plasmodium falciparum was found to be 18.1 µM; with L6, 43.9 µM; with Leishmania donovani it was 15.5 µM. Further, the “Ratio IC50” value in data set [1] was found to be 2.8. For the same compound, in data set [2], the selectivity ratio turned out to be 3.4.

For `CCc1oc(=O)c(Cc2c(O)c(CC=C(C)C)c(O)c(C(=O)C(C)CC)c2O)c(O)c1C` (configuration not stated), the IC50 came out at 2.5 µM in the data set with Plasmodium falciparum, 37.8 µM in the data set on L6 and 16.8 µM with Leishmania donovani. Besides, the “Ratio IC50” value in data set [1] was 2.25. Further, in data set [2], the selectivity ratio was found to be 5.36.

`CCC(C)C(=O)c1c(O)c(CC=C(C)C)c(O)c2c1OC1(C2)OC(C)=C(C)C1=O` (configuration not stated): the results for the IC50 in the data set on Plasmodium falciparum, in the data set with L6 and with Leishmania donovani were 7.6 µM, 13.2 µM and 1.7 µM, respectively. The “Ratio IC50” value in data set [1] is reported as 7.6. Further, in data set [2], the selectivity ratio was determined as 4.8.

Regarding `CCc1oc(=O)c(Cc2c(O)c3c(c(C(=O)C(C)C)c2O)OC(C)(CCC=C(C)C)C=C3)c(O)c1C` (racemic), the half-maximal inhibitory concentration (IC50) with Plasmodium falciparum was 9.3 µM; in the data set with L6, 21.4 µM; in the data set on Leishmania donovani, 1.9 µM. The “Ratio IC50” value in data set [1] is 11.2. For the same compound, the selectivity ratio in data set [2] worked out at 2.3.
